Data taken from ChEMBL document CHEMBL1140080, “Adamantyl-substituted retinoid-derived molecules that interact with the orphan nuclear receptor small heterodimer partner: effects of replacing the 1-adamantyl or hydroxyl group on inhibition of cancer cell growth, induction of cancer cell apoptosis, and inhibition of SRC homology 2 …” (J Med Chem, 2008).

Legend:
[1] = system: MDA-MB-231; assay: Induction of apoptosis in human MDA-MB-231 cells at 2.0 uM after 96 hrs by acridine orange staining; format: functional
Outline: (§1)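 KG-1, HL-60R (24 h) or MDA-MB-231 (96 h) cells in 5% FBS medium attached overnight, then were treated with analogue in Me2SO or vehicle (final 0.1% Me2SO). Apoptotic cells were scored by acridine orange staining on at least three replicates. Tested concentrations were 0.1–5.0 μM, plus 25 μM for KG-1.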

[2] = Induction of apoptosis in human HL60R cells at 0.1 uM after 24 hrs by acridine orange staining; format: functional; outline: as §1
[3] = system: MDA-MB-231; assay: Induction of apoptosis in human MDA-MB-231 cells at 1.0 uM after 96 hrs by acridine orange staining; format: functional; outline: as §1
[4] = Induction of apoptosis in human HL60R cells at 1.0 uM after 24 hrs by acridine orange staining; format: functional; outline: as §1
[5] = Growth inhibition of HMVE cells at 0.5 uM after 72 hrs by alamar blue method; format: cell-based; conditions: human; for inhibition at 72 h, 0.5 µM: HMVE cells, read-out: GI
[6] = Growth inhibition of HMVE cells after 72 hrs by alamar blue method; format: cell-based; conditions: Homo sapiens
[7] = Antiproliferative activity against human H292 cells at 5 uM after 72 hrs by MTT assay; format: functional; conditions: NCI-H292, 72 h
Outline: (§2)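 Cells attached for 24 h, then exposed 72 h to analogue in Me2SO or Me2SO alone (final Me2SO 0.1%), with media and compound renewed after 48 h. Viable cells were measured by MTS tetrazolium reduction in three replicates. Top concentration tested per compound was 2.5, 5, 10, 20 or 100 μM.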

[8] = target: T1, Tyrosine-protein phosphatase non-receptor type 11 (Homo sapiens, UniProt Q06124); assay: Inhibition of SHP2 overexpressed in human KG1 cells; format: cell-based, KG-1
T1 sequence (Q06124 whole entry): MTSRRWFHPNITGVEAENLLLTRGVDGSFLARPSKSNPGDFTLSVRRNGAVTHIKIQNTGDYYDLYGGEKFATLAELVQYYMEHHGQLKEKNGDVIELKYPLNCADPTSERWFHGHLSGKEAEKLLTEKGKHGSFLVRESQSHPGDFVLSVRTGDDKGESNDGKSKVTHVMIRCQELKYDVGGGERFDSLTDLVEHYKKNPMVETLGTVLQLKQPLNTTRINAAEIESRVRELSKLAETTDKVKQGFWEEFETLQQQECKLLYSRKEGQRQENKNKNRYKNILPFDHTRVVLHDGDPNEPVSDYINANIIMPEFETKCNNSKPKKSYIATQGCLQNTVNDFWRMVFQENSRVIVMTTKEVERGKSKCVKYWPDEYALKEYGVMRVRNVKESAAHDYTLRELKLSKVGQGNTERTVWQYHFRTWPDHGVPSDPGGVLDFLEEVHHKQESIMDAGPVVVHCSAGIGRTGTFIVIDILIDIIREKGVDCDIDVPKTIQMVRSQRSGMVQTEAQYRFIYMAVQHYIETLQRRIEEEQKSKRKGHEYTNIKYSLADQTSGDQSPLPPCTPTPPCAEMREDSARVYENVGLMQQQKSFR
Outline: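 Shp-2 PTP activity was measured as hydrolysis of the fluorogenic substrate 6,8-difluoro-4-methylumbelliferyl phosphate in the presence of analogue in Me2SO or Me2SO alone (final concentration 5%).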

[9] = Antiproliferative activity against human KG1 AML cells after 48 hrs by MTT assay; format: functional, cell-based; conditions: in the assay text read “by hemocytometer cell counting” for “by MTT assay”
Outline: (§3)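 KG-1 cells in 5% FBS medium attached overnight, then treated 48 h with analogue in Me2SO or Me2SO alone (final 0.1%). Cells were harvested and counted by hemocytometer in triplicate wells. Highest concentration evaluated was 5 μM.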

[10] = Antiproliferative activity against human KG1 AML cells at 5 uM after 48 hrs by MTT assay; format: functional; conditions: in the assay text read “by hemocytometer cell counting” for “by MTT assay”; outline: as §3
[11] = system: MDA-MB-231; assay: Antiproliferative activity against human MDA-MB-231 cells after 72 hrs by MTT assay; format: functional, cell-based; conditions: MDA-MB-231, 72 h; outline: as §2
[12] = system: MDA-MB-231; assay: Antiproliferative activity against human MDA-MB-231 cells at 5 uM after 72 hrs by MTT assay; format: functional; conditions: MDA-MB-231, 72 h; outline: as §2
[13] = system: DU-145; assay: Antiproliferative activity against human DU145 cells after 72 hrs by MTT assay; format: functional, cell-based; conditions: DU-145, 72 h; outline: as §2
[14] = system: DU-145; assay: Antiproliferative activity against human DU145 cells at 5 uM after 72 hrs by MTT assay; format: functional; conditions: DU-145, 72 h; outline: as §2
[15] = target: T2, Nuclear receptor subfamily 0 group B member 2 (Homo sapiens) (UniProt Q15466); assay: Displacement of [5,5'-3H2]AHPN from human recombinant GST-SHP at 50 uM by liquid scintillation counting relative to 3-Cl-AHPC
T2 sequence (whole entry): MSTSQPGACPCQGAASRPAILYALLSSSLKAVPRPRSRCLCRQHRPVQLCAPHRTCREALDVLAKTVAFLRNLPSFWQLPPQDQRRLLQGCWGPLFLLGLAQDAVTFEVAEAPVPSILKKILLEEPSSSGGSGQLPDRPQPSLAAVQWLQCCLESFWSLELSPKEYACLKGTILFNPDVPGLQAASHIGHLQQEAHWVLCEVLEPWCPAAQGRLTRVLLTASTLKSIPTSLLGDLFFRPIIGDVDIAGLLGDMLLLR
Outline: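 Recombinant GST–human SHP was bound to glutathione–Sepharose beads and incubated 2 h with 5 nM [5,5′-3H2]AHPN with or without competitor (1.0, 5.0 or 50 μM). Beads were washed twice and counted. Displacement was expressed relative to 50 μM 3-Cl-AHPC set as 100%.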

[16] = Antiproliferative activity against human H292 cells after 72 hrs by MTT assay; format: functional, cell-based; conditions: NCI-H292, 72 h; outline: as §2
[17] = system: KG-1; assay: Induction of apoptosis in human KG1 cells after 48 hrs by acridine orange staining; format: functional, cell-based; conditions: KG-1, 48 h
[18] = system: KG-1; assay: Induction of apoptosis in human KG1 cells at 1.0 uM […] by acridine orange staining; format: functional
[19] = system: KG-1; assay: Induction of apoptosis in human KG1 cells at 5.0 uM […] by acridine orange staining; format: functional

| Structure (SMILES) | Activity [2] [%] | Activity [3] [%] | Activity [4] [%] | inhibition at 72 h, 0.5 µM [5] [%] | IC50 [6] [µM] | also measured |
| --- | --- | --- | --- | --- | --- | --- |
| O=C(O)/C=C/c1ccc(-c2ccc(O)c(C3C4CC5CC(C4)CC3C5)c2)cc1 (centres undefined) | 2 | 20 | 90 | – | – | Activity [1]: 47% |
| O=C(O)c1ccc2c(Cl)c(-c3ccc(O)c(C45CC6CC(CC(C6)C4)C5)c3)ccc2c1 | 62 | 21 | 94 | 45 | > 0.5 | Activity [1]: 41% |
| CCCCC[C@@H]1CC2(c3cc(-c4ccc(/C=C/C(=O)O)cc4)ccc3O)CCC1CC2 | 0 | – | 0 | – | – | – |
| O=C(O)c1ccc2cc(-c3ccc(O)c(C4C5CC6CC(C5)CC4C6)c3)ccc2c1 (centres undefined) | 0 | – | 0 | 35 | > 0.5 | – |
| O=C(O)c1ccc2cc(-c3ccc(O)c(C45CC6CC(CC(C6)C4)C5)c3)ccc2c1 [O-DEMETHYLATED ADAPALENE] | 73 | 26 | 98 | – | – | Activity [1]: 46% |
| COc1cc(-c2ccc3cc(C(=O)O)ccc3c2)cc(C23CC4CC(CC(C4)C2)C3)c1 | – | 20 | – | – | – | – |
| O=C(O)/C=C/c1ccc(-c2ccc(O)c(C34CC5CC(CC(C5)C3)C4)c2)cc1 [ADAROTENE] | – | 53 | 98 | 90 | 0.1 | Activity [1]: 58% |
| Nc1ccc(-c2ccc(/C=C/C(=O)O)cc2Cl)cc1C12CC3CC(CC(C3)C1)C2 | – | – | – | – | – | inhibition at 5 µM [7]: 45%; IC50 [8]: 1.83 µM; IC50 [9]: 5 µM; Activity [10]: 50%; IC50 [11]: 4 µM; inhibition at 5 µM [12]: 61%; IC50 [13]: 1.3 µM; inhibition at 5 µM [14]: 79%; Activity [15]: 61%; IC50 [16]: 6 µM; IC50 [17]: 9.3 µM; Activity [18]: 10% |
| CC1=C(/C=C/C(C)=C/C=C/C(C)=C/C(=O)O)C(C)(C)CCC1 [TRETINOIN] | 0 | 0 | 0 | 10 | > 0.5 | Activity [1]: 0% |
| CC1C2(c3cc(-c4ccc(/C=C/C(=O)O)cc4)ccc3O)CCC(C2)C1(C)C (centres undefined) | 2 | – | 2 | – | > 0.5 | growth inhibition (GI) ([5]; hmve, 72 h, 0.5 µM): 40% |
| CC(c1cc(-c2ccc3cc(C(=O)O)ccc3c2)ccc1O)C12CC3CC(CC(C3)C1)C2 (centres undefined) | – | – | 0 | 30 | > 0.5 | – |
| CC1(C)CC(c2cc(-c3ccc4cc(C(=O)O)ccc4c3)ccc2O)CC(C)(C)C1 | 26 | 10 | 60 | 50 | 0.5 | Activity [1]: 49% |
| COc1cc(-c2ccc3cc(C(=O)O)ccc3c2)cc(C23CC4CC(CC(C4)C2)C3)c1O | – | 0 | – | – | – | – |
| CC1(c2cc(-c3ccc(/C=C/C(=O)O)cc3Cl)ccc2O)CCCCC1 | – | – | – | – | – | inhibition at 5 µM [7]: 63%; IC50 [8]: 6.4 µM; IC50 [9]: > 5 µM; Activity [10]: 0%; IC50 [11]: > 5 µM; inhibition at 5 µM [12]: 9%; IC50 [13]: 8 µM; Activity [19]: 0%; inhibition at 5 µM [14]: 32%; IC50 [16]: 3.9 µM; Activity [18]: 0% |
| COc1ccc(C23CC4CC(CC(C4)C2)C3)cc1-c1ccc2cc(C(=O)O)ccc2c1 | – | – | 0 | – | – | – |
| CC1(C)CCC(C)(C)c2cc(-c3cc(-c4ccc(/C=C/C(=O)O)cc4)ccc3O)ccc21 | – | – | 0 | – | – | – |
| COc1cc(-c2ccc3cc(C(=O)O)ccc3c2C)ccc1O | -4 | 5 | 7 | – | – | Activity [1]: 7% |

| Structure (SMILES) | Activity [2] [%] | Activity [3] [%] | Activity [4] [%] | inhibition at 72 h, 0.5 µM [5] [%] | IC50 [6] [µM] | also measured |
| --- | --- | --- | --- | --- | --- | --- |
| O=C(O)c1ccc2cc(-c3ccc(O)c([C@@H]4CC[C@@H]5CCCC[C@H]5C4)c3)ccc2c1 | – | – | 0 | 0 | > 0.5 | – |
| CC(C)=CCC/C(C)=C\Cc1cc(-c2ccc3cc(C(=O)O)ccc3c2)ccc1O | – | – | 0 | – | – | – |
| COCCOCOc1ccc(-c2ccc3cc(C(=O)O)ccc3c2)cc1C12CC3CC(CC(C3)C1)C2 | – | – | 21 | – | – | – |
| COc1cc(-c2ccc3cc(C(=O)O)ccc3c2)ccc1C12CC3CC(CC(C3)C1)C2 | – | – | 0 | – | – | – |
| O=C(O)c1ccc2cc(-c3ccc(O)c([C@H]4CCC5CCCC[C@H]5C4)c3)ccc2c1 (some centres undefined) | – | – | 0 | – | – | – |
| CC(C)(C)c1cc(-c2ccc3cc(C(=O)O)ccc3c2)ccc1O | – | – | – | 10 | > 0.5 | – |
| Cc1c(-c2ccc(O)c(-c3ccc4c(c3)C(C)(C)CCC4(C)C)c2)ccc2cc(C(=O)O)ccc12 | 0 | – | 0 | 60 | 0.6 | – |
| CC(=O)Nc1ccc(-c2ccc(/C=C/C(=O)O)cc2Cl)cc1C12CC3CC(CC(C3)C1)C2 | – | – | – | – | – | inhibition at 5 µM [7]: 13%; IC50 [8]: 4.55 µM; IC50 [9]: > 5 µM; Activity [10]: 25%; IC50 [11]: > 5 µM; inhibition at 5 µM [12]: -5%; IC50 [13]: 5 µM; Activity [19]: 7%; inhibition at 5 µM [14]: 8%; Activity [15]: 47%; IC50 [16]: > 5 µM; Activity [18]: 3% |
| Cc1cc(C)c(-c2cc(-c3ccc4cc(C(=O)O)ccc4c3C)ccc2O)c(C)c1 | 0 | – | 0 | 17 | > 0.5 | – |
| Cc1c(-c2ccc(O)c(C34CC5CC(CC(C5)C3)C4)c2)ccc2cc(C(=O)O)ccc12 | 29 | 28 | 70 | 65 | 0.34 | Activity [1]: 43% |
| COc1ccc(-c2ccc3cc(C(=O)O)ccc3c2)cc1C12CC3CC(CC(C3)C1)C2 | 3 | – | 95 | – | – | – |
| O=C(O)c1ccc2cc(-c3ccc(O)c([C@@H]4CCC[C@H]5CCCCC54)c3)ccc2c1 (some centres undefined) | – | – | 0 | 10 | > 0.5 | – |
| O=C(O)c1ccc2cc(-c3cc(C45CC6CC(CC(C6)C4)C5)ccc3O)ccc2c1 | – | 0 | – | – | – | – |
| O=C(O)c1ccc2cc(-c3cc(O)cc(C45CC6CC(CC(C6)C4)C5)c3)ccc2c1 | – | 0 | – | – | – | – |
| CC1(C)CCC(C)(C)c2cc(-c3ccc4cc(C(=O)O)ccc4c3)c(CO)cc21 | – | 0 | – | – | – | – |
| O=C(O)c1ccc2cc(-c3cc(O)c(O)c(C45CC6CC(CC(C6)C4)C5)c3)ccc2c1 | – | 0 | – | – | – | – |
